pKi: −log10 of the molar value.
Key:
[1] = tested on: CAKI-1; test: Growth inhibition of human CAKI-1 cells assessed as cell growth at 10^-5 M after 48 hrs by sulforhodamine B assay relative to control; format: functional; details: CAKI-1, 48 h, read-out: Activity
Method in brief: (§1)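 NCI-60 single-dose screen at 10^-5 M. Cells grown in RPMI 1640 with 5% FBS and 2 mM L-glutamine, plated at 5,000–40,000 cells/well according to doubling time, and preincubated 24 h at 37°C, 5% CO2. Compound dissolved in DMSO and added. Exposure 48 h. Adherent cells fixed with cold TCA (10% final), suspension cells with 16% final TCA. Read-out is 0.4% SRB staining, dye solubilised in 10 mM Tris, absorbance at 515 nm. Percent growth is calculated against the time-zero plate and untreated control.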

[2] = tested on: ACHN; test: Growth inhibition of human ACHN cells assessed as cell growth at 10^-5 M after 48 hrs by sulforhodamine B assay relative to control; format: functional; details: read-out: Activity; method in brief: as §1
[3] = tested on: A498; test: Growth inhibition of human A498 cells assessed as cell growth at 10^-5 M after 48 hrs by sulforhodamine B assay relative to control; format: functional; details: A498, 48 h, read-out: Activity; method in brief: as §1
[4] = tested on: OVCAR-4; test: Growth inhibition of human OVCAR4 cells assessed as cell growth at 10^-5 M after 48 hrs by sulforhodamine B assay relative to control; format: functional; details: OVCAR-4, 48 h, read-out: Activity; method in brief: as §1
[5] = tested on: SK-MEL-5; test: Growth inhibition of human SK-MEL-5 cells assessed as cell growth at 10^-5 M after 48 hrs by sulforhodamine B assay relative to control; format: functional; details: SK-MEL-5, 48 h, read-out: Activity; method in brief: as §1
[6] = tested on: M14; test: Growth inhibition of human M14 cells assessed as cell growth at 10^-5 M after 48 hrs by sulforhodamine B assay relative to control; format: functional; details: M14, 48 h, read-out: Activity; method in brief: as §1
[7] = tested on: SNB-75; test: Growth inhibition of human SNB75 cells assessed as cell growth at 10^-5 M after 48 hrs by sulforhodamine B assay relative to control; format: functional; details: SNB-75, 48 h, read-out: Activity; method in brief: as §1
[8] = tested on: SNB-19; test: Growth inhibition of human SNB19 cells assessed as cell growth at 10^-5 M after 48 hrs by sulforhodamine B assay relative to control; format: functional; details: SNB-19, 48 h, read-out: Activity; method in brief: as §1
[9] = tested on: SF-539; test: Growth inhibition of human SF539 cells assessed as cell growth at 10^-5 M after 48 hrs by sulforhodamine B assay relative to control; format: functional; details: SF-539, 48 h, read-out: Activity; method in brief: as §1
[10] = tested on: SW-620; test: Growth inhibition of human SW620 cells assessed as cell growth at 10^-5 M after 48 hrs by sulforhodamine B assay relative to control; format: functional; details: SW-620, 48 h, read-out: Activity
Method in brief: (§2)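 NCI-60 single-dose screen, 10^-5 M final. Cells grown in RPMI 1640 with 5% FBS and 2 mM L-glutamine, seeded at 5,000–40,000 cells/well by doubling time. Preincubated 24 h at 37°C, 5% CO2. Compound in DMSO, diluted in medium with gentamicin, then 48 h exposure. Fixed with cold TCA, SRB stained, A515 read. Percent growth vs untreated control, time-zero plate corrected.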

[11] = tested on: HCT-116; test: Growth inhibition of human HCT116 cells assessed as cell growth at 10^-5 M after 48 hrs by sulforhodamine B assay relative to control; format: functional; details: HCT-116, 48 h, read-out: Activity; method in brief: as §1
[12] = tested on: NCI-H522; test: Growth inhibition of human NCI-H522 cells assessed as cell growth at 10^-5 M after 48 hrs by sulforhodamine B assay relative to control; format: functional; details: NCI-H522, 48 h, read-out: Activity; method in brief: as §1
[13] = tested on: NCI-H226; test: Growth inhibition of human NCI-H226 cells assessed as cell growth at 10^-5 M after 48 hrs by sulforhodamine B assay relative to control; format: functional; details: NCI-H226, 48 h, read-out: Activity; method in brief: as §1
[14] = tested on: HOP-92; test: Growth inhibition of human HOP92 cells assessed as cell growth at 10^-5 M after 48 hrs by sulforhodamine B assay relative to control; format: functional; details: HOP-92, 48 h, read-out: Activity; method in brief: as §1
[15] = tested on: HOP-62; test: Growth inhibition of human HOP62 cells assessed as cell growth at 10^-5 M after 48 hrs by sulforhodamine B assay relative to control; format: functional; details: HOP-62, 48 h, read-out: Activity; method in brief: as §1
[16] = tested on: SR; test: Growth inhibition of human SR cells assessed as cell growth at 10^-5 M after 48 hrs by sulforhodamine B assay relative to control; format: functional; details: read-out: Activity; method in brief: as §2
[17] = tested on: RPMI-8226; test: Growth inhibition of human RPMI8226 cells assessed as cell growth at 10^-5 M after 48 hrs by sulforhodamine B assay relative to control; format: functional; details: RPMI-8226, 48 h, read-out: Activity; method in brief: as §1
[18] = tested on: CCRF-CEM; test: Growth inhibition of human CCRF-CEM cells assessed as cell growth at 10^-5 M after 48 hrs by sulforhodamine B assay relative to control; format: functional; details: read-out: Activity; method in brief: as §1
[19] = molecular target: Epidermal growth factor receptor (Homo sapiens, UniProt P00533); test: Inhibition of human EGFR
[20] = molecular target: Mitogen-activated protein kinase 1 (Homo sapiens, UniProt P28482); test: Inhibition of human MAPK1
[21] = tested on: BT-549; test: Growth inhibition of human BT549 cells assessed as cell growth at 10^-5 M after 48 hrs by sulforhodamine B assay relative to control; format: functional; details: BT-549, 48 h, read-out: Activity; method in brief: as §1
[22] = tested on: MDA-MB-231; test: Growth inhibition of human MDA-MB-231 cells assessed as cell growth at 10^-5 M after 48 hrs by sulforhodamine B assay relative to control; format: functional; details: MDA-MB-231, 48 h, read-out: Activity; method in brief: as §1
[23] = tested on: MCF7; test: Growth inhibition of human MCF7 cells assessed as cell growth at 10^-5 M after 48 hrs by sulforhodamine B assay relative to control; format: functional; details: MCF7, 48 h, read-out: Activity; method in brief: as §1
[24] = tested on: DU-145; test: Growth inhibition of human DU145 cells assessed as cell growth at 10^-5 M after 48 hrs by sulforhodamine B assay relative to control; format: functional; details: DU-145, 48 h, read-out: Activity; method in brief: as §1
[25] = tested on: RXF 393; test: Growth inhibition of human RXF393 cells assessed as cell growth at 10^-5 M after 48 hrs by sulforhodamine B assay relative to control; format: functional; details: RXF 393, 48 h, read-out: Activity; method in brief: as §1

Sequence of Mitogen-activated protein kinase 1 (P28482 whole entry): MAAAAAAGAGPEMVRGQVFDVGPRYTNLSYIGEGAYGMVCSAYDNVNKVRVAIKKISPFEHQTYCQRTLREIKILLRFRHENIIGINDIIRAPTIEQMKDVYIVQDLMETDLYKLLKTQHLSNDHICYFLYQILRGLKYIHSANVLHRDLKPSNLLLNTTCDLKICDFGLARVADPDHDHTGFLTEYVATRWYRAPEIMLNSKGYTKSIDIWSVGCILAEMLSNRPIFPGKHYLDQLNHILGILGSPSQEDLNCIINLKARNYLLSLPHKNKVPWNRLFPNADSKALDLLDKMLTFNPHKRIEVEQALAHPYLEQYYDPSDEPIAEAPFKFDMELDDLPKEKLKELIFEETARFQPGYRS
Sequence of Epidermal growth factor receptor (P00533 whole entry): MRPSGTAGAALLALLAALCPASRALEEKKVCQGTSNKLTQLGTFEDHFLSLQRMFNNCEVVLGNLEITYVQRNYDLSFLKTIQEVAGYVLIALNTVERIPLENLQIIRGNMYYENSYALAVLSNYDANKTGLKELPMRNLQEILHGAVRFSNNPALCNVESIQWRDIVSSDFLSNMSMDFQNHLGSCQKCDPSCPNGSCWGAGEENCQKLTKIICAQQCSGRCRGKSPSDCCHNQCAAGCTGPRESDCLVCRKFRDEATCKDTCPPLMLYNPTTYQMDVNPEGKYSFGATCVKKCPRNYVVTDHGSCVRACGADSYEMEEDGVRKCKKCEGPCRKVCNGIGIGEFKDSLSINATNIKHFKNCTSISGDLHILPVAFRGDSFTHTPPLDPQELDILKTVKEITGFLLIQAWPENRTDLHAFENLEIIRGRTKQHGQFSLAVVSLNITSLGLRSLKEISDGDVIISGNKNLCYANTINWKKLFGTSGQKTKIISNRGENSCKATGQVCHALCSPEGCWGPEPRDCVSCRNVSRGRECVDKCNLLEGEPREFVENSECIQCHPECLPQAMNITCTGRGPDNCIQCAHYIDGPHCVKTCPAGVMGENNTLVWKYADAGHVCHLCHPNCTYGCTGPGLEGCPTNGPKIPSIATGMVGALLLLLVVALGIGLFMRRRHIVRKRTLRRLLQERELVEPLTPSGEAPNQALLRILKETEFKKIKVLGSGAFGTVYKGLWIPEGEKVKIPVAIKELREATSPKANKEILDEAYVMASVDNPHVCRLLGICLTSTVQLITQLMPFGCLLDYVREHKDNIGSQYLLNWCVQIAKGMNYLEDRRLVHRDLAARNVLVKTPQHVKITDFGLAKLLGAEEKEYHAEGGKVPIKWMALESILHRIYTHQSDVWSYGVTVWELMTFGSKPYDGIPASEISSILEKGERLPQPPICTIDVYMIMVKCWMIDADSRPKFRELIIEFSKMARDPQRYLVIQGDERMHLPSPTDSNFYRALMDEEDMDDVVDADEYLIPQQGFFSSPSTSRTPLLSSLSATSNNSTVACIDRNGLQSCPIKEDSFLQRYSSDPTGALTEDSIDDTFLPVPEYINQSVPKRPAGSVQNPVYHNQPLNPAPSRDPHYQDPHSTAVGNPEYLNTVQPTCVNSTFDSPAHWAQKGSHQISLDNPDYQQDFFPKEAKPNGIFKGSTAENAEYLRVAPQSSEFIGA

Structure (SMILES) | growth at 10 µM [1] | growth at 10 µM [2] | growth at 10 µM [3] | growth at 10 µM [4] | growth at 10 µM [5] | growth at 10 µM [6] | growth at 10 µM [7] | growth at 10 µM [8] | growth at 10 µM [9] | growth at 10 µM [10] | growth at 10 µM [11] | growth at 10 µM [12] | growth at 10 µM [13] | growth at 10 µM [14] | growth at 10 µM [15] | growth at 10 µM [16] | growth at 10 µM [17] | growth at 10 µM [18] | pKi [19] | pKi [20] | also measured
Cc1ccc(-c2csc(=N)n2CC(=O)N2CCOCC2)cc1 | 89.2% | 97.5% | 95.1% | 102% | 98.2% | 110% | 90.6% | 106% | 100% | 114% | 101% | 93% | 94.3% | 68.3% | 112% | 96.2% | 92.8% | 101% | 4.64 | 5.01 | growth at 10 µM [21]: 99.3%; growth at 10 µM [22]: 98.4%; growth at 10 µM [23]: 97.8%; growth at 10 µM [24]: 108%; growth at 10 µM [25]: 94.5%
CN1CCN(C(=O)Cn2c(-c3ccccc3)csc2=N)CC1 | 70.4% | 81.2% | 92.6% | 88.4% | 88.2% | 94.2% | 56.5% | 93.7% | 98.7% | 96.1% | 91.6% | 82.3% | 85.2% | 73.8% | 88.9% | 74.1% | 92.5% | 97.6% | 4.38 | 5.31 | growth at 10 µM [21]: 92.6%; growth at 10 µM [22]: 78.8%; growth at 10 µM [23]: 81.4%; growth at 10 µM [24]: 104%; growth at 10 µM [25]: 97.3%
N=c1scc(-c2ccccc2)n1CC(=O)N1CCOCC1 | 76.2% | 88% | 117% | 97.3% | 95.5% | 100% | 59.4% | 98.3% | 98.8% | 98% | 98.6% | 94.2% | 86.7% | 70% | 90% | 86.7% | 95.4% | 98.6% | 4.26 | 4.86 | growth at 10 µM [21]: 103%; growth at 10 µM [22]: 95.1%; growth at 10 µM [23]: 89.5%; growth at 10 µM [24]: 107%; growth at 10 µM [25]: 98.7%
N=c1scc(-c2ccc(Cl)cc2)n1CC(=O)N1CCOCC1 | 84.4% | 99.4% | 75.5% | 82.2% | 96.5% | 92.2% | 75.3% | 91.2% | 95.8% | 103% | 87.4% | 79.5% | 94.4% | 81.8% | 98.5% | 72.7% | 78.7% | 91.3% | 5.18 | 5.04 | growth at 10 µM [21]: 95.5%; growth at 10 µM [22]: 97.5%; growth at 10 µM [23]: 86.8%; growth at 10 µM [24]: 104%; growth at 10 µM [25]: 110%
